Experimental data reported in ChEMBL document CHEMBL3091373, “Phenylspirodrimanes with anti-HIV activity from the sponge-derived fungus Stachybotrys chartarum MXH-X73” (J Nat Prod, 2013).

Experiments:
[1] = system: HEK-293T; assay: Cytotoxicity against human 293T cells at 10 uM after 48 hrs; format: cell-based
Method in brief: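 293T cells at the anti-HIV assay culture conditions (seeded 6 × 10^4 cells/well the day before), compound in DMSO incubated 48 h without virus; viability read with a cell proliferation assay kit.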

[2] = system: Human immunodeficiency virus 1; assay: Antiviral activity against wild-type HIV-1 infected in HEK293T cells co-transfected with VSVG protein assessed as time required for 50% failure of viral replication at 10 uM by luciferase reporter gene assay; format: functional, HEK-293T
Method in brief: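 Time-of-addition run: HEK 293T cells seeded 6 × 10^4/well, held overnight at 37 °C, then infected with VSVG/HIV-wt pseudoparticles (t = 0 at particle addition). Compounds added at a final 10 μM at 0, 2, 4, 6, 8, 10, 12, 14 or 16 h. Cells lysed 48 h post-infection and luciferase activity measured.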

[3] = system: Human immunodeficiency virus 1; assay: Antiviral activity against HIV-1 expressing reverse transcriptase K103N/P225H double mutant infected in human 293T cells co-transfected with VSVG protein assessed as inhibition of viral-replication incubated 15 mins prior to viral-infection measured after 48 hrs by luciferase reporter gene assay; format: functional, organism-based; details: Human immunodeficiency virus 1, HEK-293T
Method in brief: (§1)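 VSV-G-pseudotyped single-cycle HIV made by Ca3(PO4)2 co-transfection of 293T cells with env-deficient pNL4-3.luc.R-E- (wild-type or RT mutant) vector; medium changed 16 h post-transfection, supernatant harvested at 48 h, filtered, diluted to 0.2 ng p24/mL. Target 293T cells seeded 6 × 10^4/well the day before; compounds in DMSO added 15 min pre-infection; luciferase of lysates read 48 h post-infection.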

[4] = system: Human immunodeficiency virus 1; assay: Antiviral activity against HIV-1 expressing reverse transcriptase K103N/G190A double mutant infected in human 293T cells co-transfected with VSVG protein assessed as inhibition of viral-replication incubated 15 mins prior to viral-infection measured after 48 hrs by luciferase reporter gene assay; format: functional, organism-based; details: Human immunodeficiency virus 1, HEK-293T; method in brief: as §1
[5] = system: Human immunodeficiency virus 1; assay: Antiviral activity against HIV-1 expressing reverse transcriptase K103N/V108I double mutant infected in human 293T cells co-transfected with VSVG protein assessed as inhibition of viral-replication incubated 15 mins prior to viral-infection measured after 48 hrs by luciferase reporter gene assay; format: functional, organism-based; details: Human immunodeficiency virus 1, HEK-293T; method in brief: as §1
[6] = system: Human immunodeficiency virus 1; assay: Antiviral activity against HIV-1 expressing reverse transcriptase L100I/K103N double mutant infected in human 293T cells co-transfected with VSVG protein assessed as inhibition of viral-replication incubated 15 mins prior to viral-infection measured after 48 hrs by luciferase reporter gene assay; format: functional, organism-based; details: Human immunodeficiency virus 1, HEK-293T; method in brief: as §1
[7] = system: Human immunodeficiency virus 1; assay: Antiviral activity against HIV-1 expressing reverse transcriptase K103N mutant infected in human 293T cells co-transfected with VSVG protein assessed as inhibition of viral-replication incubated 15 mins prior to viral-infection measured after 48 hrs by luciferase reporter gene assay; format: functional, organism-based; details: Human immunodeficiency virus 1, HEK-293T; method in brief: as §1
[8] = system: Human immunodeficiency virus 1; assay: Antiviral activity against wild-type HIV-1 infected in human 293T cells co-transfected with VSVG protein assessed as inhibition of viral-replication incubated 15 mins prior to viral-infection measured after 48 hrs by luciferase reporter gene assay; format: functional, organism-based; details: Human immunodeficiency virus 1, HEK-293T; method in brief: as §1
[9] = system: Human immunodeficiency virus 1; assay: Ratio of EC50 for HIV-1 expressing reverse transcriptase K103N/P225H double mutant to EC50 for wild-type HIV-1; format: functional
Method in brief: (§2)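 Fold change, computed as the EC50 against each VSV-G-pseudotyped NNRTI-resistant RT-mutant HIV-1 divided by the EC50 against wild-type pseudovirus. Both EC50s come from the 293T single-cycle luciferase infection assay, with compound added 15 min before infection and read at 48 h.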

[10] = system: Human immunodeficiency virus 1; assay: Ratio of EC50 for HIV-1 expressing reverse transcriptase K103N/G190A double mutant to EC50 for wild-type HIV-1; format: functional; method in brief: as §2
[11] = system: Human immunodeficiency virus 1; assay: Ratio of EC50 for HIV-1 expressing reverse transcriptase K103N/V108I double mutant to EC50 for wild-type HIV-1; format: functional; method in brief: as §2
[12] = system: Human immunodeficiency virus 1; assay: Ratio of EC50 for HIV-1 expressing reverse transcriptase L100I/K103N double mutant to EC50 for wild-type HIV-1; format: functional; method in brief: as §2
[13] = system: Human immunodeficiency virus 1; assay: Ratio of EC50 for HIV-1 expressing reverse transcriptase K103N mutant to EC50 for wild-type HIV-1; format: functional; method in brief: as §2
[14] = molecular target: Human immunodeficiency virus type 1 reverse transcriptase (Human immunodeficiency virus 1) (UniProt Q72547); assay: (§3) Inhibition of HIV-1 reverse transcriptase after 1 hr by spectrophotometry
Method in brief: (§4)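 RNA-dependent DNA polymerase activity. Started with reverse transcriptase, 1 h at 37 °C. Product captured on streptavidin plate 1 h at 37 °C, TMB 15 min, stopped with H2SO4, OD450. Dose-response EC50.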

[15] = molecular target: Human immunodeficiency virus type 1 reverse transcriptase (Human immunodeficiency virus 1, UniProt Q72547); assay: as §3; method in brief: as §4

For `COC(=O)[C@H](CCC(=O)O)N1Cc2c(cc(O)c3c2O[C@]2(C3)[C@H](C)CC[C@H]3C(C)(C)[C@H](O)CC[C@@]32C)C1=O`, the Activity [1] was “Non-toxic”.
For `C[C@@H]1CC[C@H]2C(C)(C)[C@H](O)CC[C@]2(C)[C@@]12Cc1c(O)cc3c(c1O2)CN([C@@H](CCC(=O)O)C(=O)O)C3=O`, the Activity [1] was “Non-toxic”.
`Cc1cn([C@H]2C[C@H](N=[N+]=[N-])[C@@H](CO)O2)c(=O)[nH]c1=O` [ZIDOVUDINE] gave a Time [2] of 11.59 h.
`Cc1ccnc2c1NC(=O)c1cccnc1N2C1CC1` [NEVIRAPINE] gave an EC50 [3] of 23.3 µM, an EC50 [4] of 51.9 µM and an EC50 [5] of 7.5 µM. The EC50 [6] was 3.3 µM, the EC50 [7] was 2.3 µM and the EC50 [8] was 0.023 µM.
In the case of `COC(=O)CC[C@@H](C(=O)O)N1Cc2c(cc(O)c3c2O[C@]2(C3)[C@H](C)CC[C@H]3C(C)(C)[C@H](O)CC[C@@]32C)C1=O`, the Activity [1] is reported as “Non-toxic”.
In the case of `CC(=O)CN1Cc2c(cc(O)c3c2O[C@]2(C3)[C@H](C)CC[C@H]3C(C)(C)[C@H](O)CC[C@@]32C)C1=O`, the “Ratio EC50” value [9] is reported as 0.7, the “Ratio EC50” value [10] is reported as 1.7 and the “Ratio EC50” value [11] is reported as 1.6. The “Ratio EC50” value [12] was 2.8, the “Ratio EC50” value [13] was 0.8 and the EC50 [3] was 6.2 µM. It also gave an EC50 [4] of 14.2 µM, an EC50 [5] of 13.3 µM and an EC50 [6] of 23.8 µM. The EC50 [7] was 7 µM, the inhibition [14] was “Dose-dependent effect” and the EC50 [15] was 50 µM. For the same molecule, the Time [2] was 12.66 h, the Activity [1] was “Non-toxic” and the EC50 [8] was 8.4 µM.
`C[C@@H]1CC[C@H]2C(C)(C)[C@H](O)CC[C@]2(C)[C@@]12Cc1c(O)cc(CO)c(C=O)c1O2` was tested, and the Activity [1] was “Non-toxic”.
For `C[C@@H]1CC[C@H]2C(C)(C)[C@H](O)CC[C@]2(C)[C@@]12Cc1c(O)cc(CO[C@H]3O[C@H](CO)[C@@H](O)[C@H](O)[C@H]3O)c(C=O)c1O2`, the Activity [1] was “Non-toxic”.
With `C[C@@H]1CC[C@H]2C(C)(C)[C@H](O)C(O)C[C@]2(C)[C@@]12Cc1c(O)cc(CO)c(C=O)c1O2` (some centres undefined) the Activity [1] was “Non-toxic”.
For `C[C@@H]1CC[C@H]2C(C)(C)[C@H](O)CC[C@]2(C)[C@@]12Cc1c(O)cc3c(c1O2)CN(CCCCN1Cc2c(cc(O)c4c2O[C@]2(C4)[C@H](C)CC[C@H]4C(C)(C)[C@H](O)CC[C@@]42C)C1=O)C3=O`, the Activity [1] was “Non-toxic”.
In the case of `C[C@@H]1CC[C@H]2C(C)(C)[C@H](O)[C@H](O)C[C@]2(C)[C@@]12Cc1c(O)cc(CO[C@H]3O[C@H](CO)[C@@H](O)[C@H](O)[C@H]3O)c(C=O)c1O2`, the Activity [1] is reported as “Non-toxic”.
`O=C1Nc2ccc(Cl)cc2[C@@](C#CC2CC2)(C(F)(F)F)O1` [EFAVIRENZ] was tested, and the Time [2] was 13.06 h.
For `Cc1nnc(C(=O)NC(C)(C)c2nc(C(=O)NCc3ccc(F)cc3)c(O)c(=O)n2C)o1`, the Time [2] was 17.78 h.
`Cc1cc(O)c2c(c1C=O)O[C@]1(C2)[C@H](C)CC[C@H]2C(C)(C)[C@H](O)CC[C@@]21C` was tested, and the Activity [1] was “Non-toxic”.
For `C[C@@H]1CC[C@H]2C(C)(C)[C@H](O)CC[C@]2(C)[C@@]12Cc1c(O)cc3c(c1O2)CN(CCCCCN1Cc2c(cc(O)c4c2O[C@]2(C4)[C@H](C)CC[C@H]4C(C)(C)[C@H](O)CC[C@@]42C)C1=O)C3=O`, the Activity [1] was “Non-toxic”.
